Test results: ChEMBL document CHEMBL4052694, “Discovery of novel 5-oxa-2,6-diazaspiro[3.4]oct-6-ene derivatives as potent, selective, and orally available somatostatin receptor subtype 5 (SSTR5) antagonists for treatment of type 2 diabetes mellitus” (Bioorg Med Chem, 2017)
Values after ≈ are worked out from the molar mass of the structure shown. Active and inactive are the calls of the source. No cut-off for these calls is given here.

Key:
[1] = biological target: T1, Somatostatin receptor type 5 (Mus musculus, UniProt O08858); experiment: Antagonist activity at mouse SSTR5 expressed in CHO cells assessed as inhibition of SST14-induced forskolin-stimulated intracellular cAMP level incubated for 15 mins followed by forskolin stimulation for 30 mins by HTRF assay; assay type: functional, cell-based
T1 sequence (O08858 whole entry): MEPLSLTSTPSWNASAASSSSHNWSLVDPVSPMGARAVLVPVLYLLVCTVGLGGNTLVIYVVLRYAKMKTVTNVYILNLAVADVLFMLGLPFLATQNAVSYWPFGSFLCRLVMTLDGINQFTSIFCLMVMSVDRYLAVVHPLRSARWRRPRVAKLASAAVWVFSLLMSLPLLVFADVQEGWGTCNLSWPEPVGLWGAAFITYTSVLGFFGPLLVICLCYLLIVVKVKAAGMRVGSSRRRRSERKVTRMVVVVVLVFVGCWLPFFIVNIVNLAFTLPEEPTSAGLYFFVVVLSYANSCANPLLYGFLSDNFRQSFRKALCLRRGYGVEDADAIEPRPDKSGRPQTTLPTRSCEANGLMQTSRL

hERG (KCNH2) = hERG (KCNH2) (Homo sapiens, UniProt Q12809); experiment: Inhibition of human ERG expressed in CHO cells assessed as decrease in peak tail current at 30 uM after 5 mins at -80 mV holding potential by patch clamp assay relative to control; assay type: cell-based; conditions: CHO cells expressing human ERG
Chain of hERG (KCNH2) (Q12809 whole entry): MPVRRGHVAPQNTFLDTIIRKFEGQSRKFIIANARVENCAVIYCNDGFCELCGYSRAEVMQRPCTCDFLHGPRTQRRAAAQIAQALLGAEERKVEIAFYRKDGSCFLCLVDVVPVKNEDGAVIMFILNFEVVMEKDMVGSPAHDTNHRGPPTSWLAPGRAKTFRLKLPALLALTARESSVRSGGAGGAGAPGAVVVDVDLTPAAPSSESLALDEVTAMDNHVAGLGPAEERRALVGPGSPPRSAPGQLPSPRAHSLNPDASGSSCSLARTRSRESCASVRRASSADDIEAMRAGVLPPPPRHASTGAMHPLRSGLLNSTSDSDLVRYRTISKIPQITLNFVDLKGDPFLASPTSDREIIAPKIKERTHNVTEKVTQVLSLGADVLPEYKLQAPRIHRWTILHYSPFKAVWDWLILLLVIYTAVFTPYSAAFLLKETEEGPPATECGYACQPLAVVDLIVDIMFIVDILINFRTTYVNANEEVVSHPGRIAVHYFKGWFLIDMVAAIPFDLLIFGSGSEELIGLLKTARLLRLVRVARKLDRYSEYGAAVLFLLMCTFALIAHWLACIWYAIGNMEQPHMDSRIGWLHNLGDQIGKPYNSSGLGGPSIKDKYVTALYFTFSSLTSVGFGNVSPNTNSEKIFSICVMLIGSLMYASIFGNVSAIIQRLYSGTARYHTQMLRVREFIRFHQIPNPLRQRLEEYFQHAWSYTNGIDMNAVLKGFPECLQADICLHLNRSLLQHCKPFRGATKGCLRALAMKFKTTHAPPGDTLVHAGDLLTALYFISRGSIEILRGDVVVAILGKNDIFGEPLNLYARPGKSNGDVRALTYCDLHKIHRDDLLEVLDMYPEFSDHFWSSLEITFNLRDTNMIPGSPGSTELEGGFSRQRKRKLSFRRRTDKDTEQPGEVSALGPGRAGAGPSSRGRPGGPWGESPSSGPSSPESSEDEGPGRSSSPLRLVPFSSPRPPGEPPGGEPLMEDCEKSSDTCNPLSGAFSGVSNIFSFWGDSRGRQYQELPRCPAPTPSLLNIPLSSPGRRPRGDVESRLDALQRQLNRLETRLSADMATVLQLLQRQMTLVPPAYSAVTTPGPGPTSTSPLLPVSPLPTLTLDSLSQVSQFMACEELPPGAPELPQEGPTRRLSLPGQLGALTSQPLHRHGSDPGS
How it was run: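 hERG-expressing CHO cells grown at 32 °C in Ham's F-12 with 10% FBS and Geneticin. Population patch clamp, perforated with 100 µg/mL amphotericin B. PBS with Ca/Mg outside; 140 mM KCl, 2 mM MgCl2, 1 mM EGTA, 20 mM HEPES pH 7.3 inside. Holding -80 mV, step to 40 mV for 2 s, then -50 mV for 2 s. Peak tail current compared before and after 5 min with compound at 30 µM, n = 4.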

[2] = Solubility of the compound in aqueous buffer solution at pH 6.8 after 18 hrs by HPLC analysis; assay type: physicochemical
How it was run: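 0.4 mg compound in 0.4 mL aqueous buffer, pH 6.8 (Japanese Pharmacopoeia second disintegration fluid). Shaken at 500 rpm at 37 °C for 18 h, then filtered; dissolved concentration measured by HPLC.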

[3] = biological target: Somatostatin receptor type 5 (Homo sapiens, UniProt P35346); experiment: Antagonist activity at human SSTR5 expressed in CHO cells assessed as inhibition of SST14-induced forskolin-stimulated intracellular cAMP level incubated for 15 mins followed by forskolin stimulation for 30 mins by HTRF assay; assay type: functional, cell-based
Chain of Somatostatin receptor type 5 (Homo sapiens, UniProt P35346) (P35346 whole entry): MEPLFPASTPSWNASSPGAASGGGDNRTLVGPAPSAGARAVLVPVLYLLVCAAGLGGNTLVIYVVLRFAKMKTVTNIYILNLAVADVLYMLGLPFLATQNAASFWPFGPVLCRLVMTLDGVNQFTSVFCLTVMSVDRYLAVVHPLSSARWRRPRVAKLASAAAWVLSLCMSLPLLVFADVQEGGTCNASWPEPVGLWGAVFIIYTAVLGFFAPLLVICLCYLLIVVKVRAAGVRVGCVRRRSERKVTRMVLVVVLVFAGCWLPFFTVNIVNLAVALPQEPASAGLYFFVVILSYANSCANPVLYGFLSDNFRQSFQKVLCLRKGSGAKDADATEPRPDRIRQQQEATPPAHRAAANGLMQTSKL

[4] = 1-octanol/aqueous buffer solution partition coefficient, log D of the compound at pH 7.4 by UV-vis/HPLC method; assay type: physicochemical
How it was run: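 Octanol/buffer partition coefficient at pH 7.4, estimated chromatographically by HPLC with UV–vis detection, using conditions adapted from a published method.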

Mus musculus [5] = experiment: Antidiabetic activity in HFD-fed C57BL/6J mouse assessed as decrease in blood glucose AUC at 10 mg/kg, po pretreated for 1 hr followed by glucose challenge after 1 hr of compound dosing measured up to 120 mins post glucose challenge by OGTT; assay type: functional, organism-based
How it was run: (§1)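 Male C57BL/6J mice on high-fat diet for ten days. Fasted overnight and grouped by weight and blood glucose at 12.5 h. Compound given orally at 1, 3, 10 or 30 mg/kg in 0.5% methylcellulose at 15 h; oral glucose 5 g/kg at 16 h.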

Mus musculus [6] = experiment: Antidiabetic activity in HFD-fed C57BL/6J mouse assessed as decrease in blood glucose level at 10 mg/kg, po pretreated for 1 hr followed by glucose challenge by OGTT; assay type: functional, organism-based; how it was run: as §1
Mus musculus [7] = experiment: Antidiabetic activity in HFD-fed C57BL/6J mouse assessed as increase in insulin secretion at 10 mg/kg, po pretreated for 1 hr followed by glucose challenge by OGTT; assay type: functional, organism-based
Mus musculus [8] = experiment: Toxicity in HFD-fed C57BL/6J mouse assessed as induction of hypoglycemia at 10 mg/kg, po after 1 hr; assay type: organism-based; conditions: in vivo
Mus musculus [9] = experiment: Antidiabetic activity in HFD-fed C57BL/6J mouse assessed as decrease in blood glucose level at 30 mg/kg, po pretreated for 1 hr followed by glucose challenge by OGTT; assay type: functional, organism-based; how it was run: as §1
Mus musculus [10] = experiment: Antidiabetic activity in HFD-fed C57BL/6J mouse assessed as increase in insulin secretion at 30 mg/kg, po pretreated for 1 hr followed by glucose challenge by OGTT; assay type: functional, organism-based
Mus musculus [11] = experiment: Antidiabetic activity in HFD-fed C57BL/6J mouse assessed as decrease in blood glucose AUC at 30 mg/kg, po pretreated for 1 hr followed by glucose challenge after 1 hr of compound dosing measured up to 120 mins post glucose challenge by OGTT; assay type: functional, organism-based; how it was run: as §1

Structure (SMILES) | IC50 [1] [µM] | IC50 [3] [µM] | logD [4] | inhibition at 5 min, 30 µM (hERG (KCNH2)) [%] | further results
CCOc1cc(CN2CC3(CC(c4ccc(C(=O)O)cc4)=NO3)C2)cc(OCC)c1-c1ccc(F)cc1 | 0.033 | 0.009 | 3.3 | 65 | solubility at 18 h [2]: 1.3 µg/mL (≈ 2.58 µM)
COc1ccc(Cl)cc1C(=O)NCCc1ccc(S(=O)(=O)NC(=O)NC2CCCCC2)cc1 [GLYBURIDE] |  |  |  |  | Activity (Mus musculus [5]): Active; Activity (Mus musculus [6]): Active; Activity (Mus musculus [7]): Active; Activity (Mus musculus [8]): Toxic
CCOc1cc(CN2CC3(CC(c4ccc(CO)cc4)=NO3)C2)cc(OCC)c1-c1ccc(F)cc1 | 0.43 | 1 |  |  | 
Cn1c(=O)cc(N2CCC[C@@H](N)C2)n(Cc2ccccc2C#N)c1=O |  |  |  |  | Activity (Mus musculus [9]): Active; Activity (Mus musculus [10]): Active; Activity (Mus musculus [11]): Active
CCOc1cc(CN2CC3(CC(c4ccc(C(=O)O)cc4C)=NO3)C2)cc(OCC)c1-c1ccc(F)cc1 | 0.021 | 0.14 | 3.5 | 18 | 

Second part, led by results:

IC50 [1] [µM] | IC50 [3] [µM] | logD [4] | Structure (SMILES) | inhibition at 5 min, 30 µM (hERG (KCNH2)) [%] | further results
0.22 | 3.2 |  | CCOc1cc(CN2CC3(CC(CCC(=O)O)=NO3)C2)cc(OCC)c1-c1ccc(F)cc1 |  | 
0.15 | 0.15 |  | CCOc1cc(CN2CC3(CC(c4ccc(C(N)=O)cc4)=NO3)C2)cc(OCC)c1-c1ccc(F)cc1 |  | 
0.26 | 0.55 |  | CCOc1cc(CN2CC3(CC(c4cccc(C(=O)O)c4)=NO3)C2)cc(OCC)c1-c1ccc(F)cc1 |  | 
2 | 0.095 | 3.6 | CCOc1cc(C(C)N2CC3(CC(c4ccc(C(=O)O)cc4)=NO3)C2)cc(OCC)c1-c1ccc(F)cc1 (configuration not stated) | 14 | 
> 10 | > 10 | 2.8 | CCOc1cc(C(=O)N2CC3(CC(c4ccc(C(=O)O)cc4)=NO3)C2)cc(OCC)c1-c1ccc(F)cc1 | 7.9 | 
